Data on six compounds can be found in PMC7288582 (ACS Omega, 2020).

One experiment concerns the target T1, LOX (Glycine max, UniProt P08170).
T1 sequence (P08170 1-839): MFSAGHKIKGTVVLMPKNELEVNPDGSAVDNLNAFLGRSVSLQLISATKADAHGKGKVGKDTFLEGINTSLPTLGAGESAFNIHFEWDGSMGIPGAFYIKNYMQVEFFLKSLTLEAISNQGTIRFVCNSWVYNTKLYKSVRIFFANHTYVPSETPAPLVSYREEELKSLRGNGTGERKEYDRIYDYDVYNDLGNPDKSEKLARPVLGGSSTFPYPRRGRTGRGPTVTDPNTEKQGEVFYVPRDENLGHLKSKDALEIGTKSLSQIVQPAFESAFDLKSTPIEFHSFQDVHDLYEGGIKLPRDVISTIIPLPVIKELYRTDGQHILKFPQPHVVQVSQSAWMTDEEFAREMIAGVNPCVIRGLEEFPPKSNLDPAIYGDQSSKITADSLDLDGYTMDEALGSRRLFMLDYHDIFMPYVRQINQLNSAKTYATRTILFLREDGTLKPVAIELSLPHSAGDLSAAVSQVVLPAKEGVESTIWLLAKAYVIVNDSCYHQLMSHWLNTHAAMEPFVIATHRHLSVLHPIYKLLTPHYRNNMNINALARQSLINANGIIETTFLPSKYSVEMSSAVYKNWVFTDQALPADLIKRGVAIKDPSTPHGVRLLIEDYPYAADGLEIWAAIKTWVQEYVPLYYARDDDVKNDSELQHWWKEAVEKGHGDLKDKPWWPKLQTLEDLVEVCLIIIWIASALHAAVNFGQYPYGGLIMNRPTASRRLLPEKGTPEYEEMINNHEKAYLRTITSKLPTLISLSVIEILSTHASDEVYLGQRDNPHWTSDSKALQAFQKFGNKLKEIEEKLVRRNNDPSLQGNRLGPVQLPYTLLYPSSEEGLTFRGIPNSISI
The experiment in a line: LOX inhibition, spectrophotometric assay. In kind it is biochemical.

The target of experiment [1] is α-glucosidase from Saccharomyces cerevisiae (Saccharomyces cerevisiae, UniProt P53341). Nature of the experiment: α-Glucosidase inhibition assay. In kind it is biochemical.
For experiment [2], the target named is T2, α-amylase from hog pancreas (Sus scrofa, UniProt P00690).
T2 sequence (P00690 16-511): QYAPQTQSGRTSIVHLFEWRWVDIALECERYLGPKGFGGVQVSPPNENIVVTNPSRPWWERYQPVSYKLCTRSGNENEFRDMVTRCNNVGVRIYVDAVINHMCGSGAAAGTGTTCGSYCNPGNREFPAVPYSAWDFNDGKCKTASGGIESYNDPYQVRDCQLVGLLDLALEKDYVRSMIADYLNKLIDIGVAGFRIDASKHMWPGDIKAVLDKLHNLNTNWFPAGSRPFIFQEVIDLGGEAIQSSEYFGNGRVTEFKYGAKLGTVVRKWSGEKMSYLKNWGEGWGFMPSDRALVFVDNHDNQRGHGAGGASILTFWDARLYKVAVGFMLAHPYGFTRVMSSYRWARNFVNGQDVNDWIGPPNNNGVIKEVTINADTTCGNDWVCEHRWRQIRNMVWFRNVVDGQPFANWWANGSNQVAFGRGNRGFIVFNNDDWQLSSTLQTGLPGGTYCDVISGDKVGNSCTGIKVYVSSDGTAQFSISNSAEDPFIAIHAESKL
The experiment in a line: biochemical.

A short description of experiment [3]: DPPH radical scavenging assay. As to conditions: antioxidant activity. Summed up: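 Test material was polyphenolic-rich plant extracts from pressurized 50% ethanol extraction at 80 °C, microfiltration at 0.45 μm, then nanofiltration on a 200–300 Da polyamide membrane. A modified literature method was used: graded concentrations of extract or standard were mixed with methanolic DPPH solution and absorbance was read at 519 nm. Data were reported as mean ± standard deviation (n = 3).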

pIC50: −log10 of the molar value.

α-glucosidase from Saccharomyces cerevisiae, sequence (P53341 whole entry): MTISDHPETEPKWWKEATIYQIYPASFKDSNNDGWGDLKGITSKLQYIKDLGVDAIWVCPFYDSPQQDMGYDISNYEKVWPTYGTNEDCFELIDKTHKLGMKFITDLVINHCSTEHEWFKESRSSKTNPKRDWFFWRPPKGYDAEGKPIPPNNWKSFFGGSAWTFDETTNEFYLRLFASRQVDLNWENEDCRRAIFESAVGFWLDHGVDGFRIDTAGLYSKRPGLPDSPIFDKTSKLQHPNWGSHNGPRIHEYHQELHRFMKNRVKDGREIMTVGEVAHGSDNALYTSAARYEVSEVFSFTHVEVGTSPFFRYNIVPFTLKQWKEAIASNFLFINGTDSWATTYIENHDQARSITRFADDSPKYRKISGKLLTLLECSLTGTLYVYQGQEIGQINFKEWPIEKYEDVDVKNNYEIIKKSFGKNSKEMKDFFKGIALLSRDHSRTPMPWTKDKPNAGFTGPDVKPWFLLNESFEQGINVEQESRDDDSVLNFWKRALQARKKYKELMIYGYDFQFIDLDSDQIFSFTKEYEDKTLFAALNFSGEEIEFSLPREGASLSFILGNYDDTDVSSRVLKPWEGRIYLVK

Consider `O=C(/C=C/c1ccc(O)c(O)c1)O[C@H](Cc1ccc(O)c(O)c1)C(=O)O` [rosmarinic acid], for which the pIC50 is 3.51 at LOX, 4.92 in experiment [1] and 5.59 in experiment [2].
The like results for `C[C@@H]1O[C@@H](OC[C@H]2O[C@@H](Oc3c(-c4ccc(O)c(O)c4)oc4cc(O)cc(O)c4c3=O)[C@H](O)[C@@H](O)[C@@H]2O)[C@H](O)[C@H](O)[C@H]1O` [rutin] were, in that order, 4.12, 4.97 and 4.73.
Take `O=C1O[C@H]([C@@H](O)CO)C(O)=C1O` [ascorbic acid (vitamin C), ascorbic acid]: the “DPPH, EC50” value in experiment [3] is 3.6 ± 0.2 µg/mL.
As for `O=c1cc(-c2ccc(O)c(O)c2)oc2cc(O)cc(O)c12` [luteolin], the pIC50 on LOX is 3.96; in experiment [1] it was 4.00; in experiment [2] it was 4.17.
The like results for `O=c1c(O[C@@H]2O[C@H](CO)[C@@H](O)[C@H](O)[C@H]2O)c(-c2ccc(O)c(O)c2)oc2cc(O)cc(O)c12` [isoquercitrin, quercetin-3-β-qlucoside] were, in that order, 3.67, 4.77 and 4.68.
Turning to `O=C(/C=C/c1ccc(O)c(O)c1)O[C@@H]1C[C@](O)(C(=O)O)C[C@@H](O)[C@H]1O` [chlorogenic acid], the pIC50 was 3.64 against LOX and 5.28 in experiment [2].
